Laboratory results as given in article PMC11127568 (ACS infectious diseases, 2024).
Like-named read-outs stand apart in the source and are kept apart here.

What was measured:
[1] = test system: B. microti; experiment: In vivo efficacy in B. microti chronic infection model in CB.17/SCID mice; design: species or system mouse (CB.17/SCID); details: SCID mice, 10 mg/kg oral
[2] = test system: B. duncani; experiment: microbe, parasite or virus in culture; assay type: cell-based, Babesia duncani (WA1); details: read-out: IC50 B. duncani
[3] = test system: B. duncani; experiment: In vitro drug-drug interaction with atovaquone by isobologram analysis; assay type: cell-based, Babesia duncani; details: combination with atovaquone; for Mode of Interaction: isobologram analysis
Summary of the method: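 B. duncani WA1 grown in A+ human RBCs, DMEM/F12, 5% hematocrit. […] SYBR Green I lysis read-out (ex 497/em 520 nm). FIC50 = IC50 in combination/IC50 alone, summed; ΣFIC50 <0.8 synergy, 0.8–<1.4 additive, ≥1.4 antagonism. ≥2 independent experiments, triplicates.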

[4] = test system: B. duncani; experiment: In vivo efficacy in B. duncani lethal infection model in C3H/HeJ mice; design: species or system mouse (C3H/HeJ); details: for Survival after monotherapy: lethal B. duncani infection, 10 mg/kg oral daily DPI 3 to 7
Summary of the method: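 Female C3H/HeJ mice (6 weeks, 5 per group) were infected intravenously with 1×10³ B. duncani WA1-infected RBCs. Oral gavage was given daily on DPI 3–7 with 100 μl PEG 400 vehicle or test compound at 10 mg/kg. Parasitemia came from Giemsa-stained thin blood smears, with at least 3000 RBCs counted, followed to DPI 84. Survival by Kaplan-Meier.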

[5] = test system: human cell lines (HeLa, HepG2, HEK, and HCT116); experiment: Drug cytotoxicity evaluation; assay type: cell-based; details: 48 h, read-out: IC50 Human cell lines
[6] = B. duncani, 10 mg/kg oral DPI 3 to 7

SMILES | IC50 [2] [nM] | Mode of Interaction [3] | Survival after monotherapy [4] | also measured
CCOC(=O)OCOc1c(-c2ccc(-c3ccc(OC(F)(F)F)cc3)cc2)c(C)nc2cc(OC)c(F)cc12 [ELQ-672] | 57 ± 18 | synergistic | animals ultimately succumbing to infection | Day parasites emerged ([1]; vehicle DPI 17): 21 DPI; Day peak parasitemia reached ([1]; vehicle DPI 21): 31 DPI; Mean FIC value (Σ FIC50) ([3]; B. duncani in human red blood cells, fixed ratio method): 0.5; Day parasites emerged [4, 6]: 16 DPI; Parasitemia at DPI 19 [4, 6]: 8%
O=C1C(O)=C([C@H]2CC[C@H](c3ccc(Cl)cc3)CC2)C(=O)c2ccccc21 [Atovaquone, reference compound] |  |  |  | IC50 [5]: 5000 nM; IC50 ([2]; Babesia duncani, Erythrocyte, in Homo sapiens, 62 h): 72 ± 6 nM
COc1cc2[nH]c(C)c(-c3ccc(-c4ccc(OC(F)(F)F)cc4)cc3)c(=O)c2cc1F [ELQ-650] | 22 ± 4.9 | additive (0.8 ≤ ΣFIC50 < 1.4 = additive) |  | 
COc1cc2[nH]c(C)c(-c3ccc(-c4ccc(OC(F)(F)F)cc4)cc3)c(=O)c2cc1Cl [ELQ-596] | 32 ± 4.9 | additive (0.8 ≤ ΣFIC50 < 1.4 = additive) |  | 
CCOC(=O)OCOc1c(-c2ccc(-c3ccc(OC(F)(F)F)cc3)cc2)c(C)nc2cc(OC)c(Cl)cc12 [ELQ-598] | 37 ± 2.2 | additive (0.8 ≤ ΣFIC50 < 1.4 = additive) | survival of these mice for the duration of study | Parasites on Giemsa-stained thin-blood smears on monitoring until DPI 84 [4, 6]: no parasites could be detected
